The nature of the series: Toxicity liver stage against HepG2, at 10uM. Type of series: cell-based. Further details: test concentration 10 uM, cell line HepG2-A16-CD81EGFP. The following applies: human, HepG2-A16-CD81EGFP cells; read-out: INHIBITION
Put shortly:
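Uninfected HepG2-A16-CD81EGFP cells, 3 × 10^3 per well, 1536-well, plated on prespotted compound at 10 μM final, parasite-free screening media added to match infected plates; puromycin 10 μM positive, DMSO 0.5% negative; run in parallel with 48 h PbLuc assay at 37 °C, 5% CO2; viability by CellTiter-Glo luminescence, normalized to controls.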

The source of these data is ChEMBL document CHEMBL4513216, “Probing the Open Global Health Chemical Diversity Library for Multistage-Active Starting Points for Next-Generation Antimalarials” (ACS Infect Dis, 2020).

As for `CNC(=O)c1cccc(NCCOc2ccc(CC#N)cc2)c1C`, the cytotoxicity at 10 µM is -0.662%. On to `O=C(CCn1ccc2cc(Br)ccc21)NCc1ccc(C(=O)O)cc1`, for which the cytotoxicity at 10 µM is -11.8%. For the compound `Cc1noc(C)c1CN(C)Cc1csc(-c2ccc(F)cc2)n1`, the cytotoxicity at 10 µM stood at 27.8%. Take `CC[C@@H](CO)NC(=O)c1coc(COc2ccc(OC)cc2)n1`: the cytotoxicity at 10 µM stood at 15%. Regarding `N#Cc1ccc(C(=O)N(C2CC2)C2CC(=O)NC2=O)cc1` (stereo not drawn), the cytotoxicity at 10 µM is -4.64%. For the compound `O=C(COCCc1ccccc1)N1CCCC(n2cncn2)C1` (stereo not drawn), the cytotoxicity at 10 µM is -27.8%. Regarding `Cc1csc(C2CCCCN2C(=O)c2cnn3ccc(C)nc23)n1` (stereo not drawn), the cytotoxicity at 10 µM is -5.85%.

With `C[C@@H](O)CNC(=O)CCc1nc2cccnc2[nH]1`, the cytotoxicity at 10 µM is -6.9%. Turning to `COCCCNC(=O)C(C)(C)N(C)C1CCCC1`, the cytotoxicity at 10 µM is -51.3%. `COc1cccc2c1OCC(CNc1cc(N)nc(SC)n1)C2` (stereo not drawn): the cytotoxicity at 10 µM is 3.37%. For `C=c1ncsc1=C1NN=C(C2CCCN2C(=O)CCn2cccn2)O1` (stereo not drawn), the cytotoxicity at 10 µM amounted to 2.29%. The value for `CC1CN(CC(=O)NCc2ccccc2)CCN1Cc1nccn1C` (stereo not drawn) was -16.2%. As to `COc1ccc(S(=O)(=O)NC(=O)c2c(C)noc2C(C)C)cc1C`, the cytotoxicity at 10 µM stood at 0.495%. With `c1ncn(CC2CCCCN2Cc2cn3ccsc3n2)n1` (stereo not drawn) the figure was -13.9%; with `Cc1ncc(CNC2CCc3nc(C(C)C)nn3C2)s1` (stereo not drawn), 3.97%; with `CCCN(CCC)Cc1nnsc1Cl`, 10.3%. As to `Nc1cc2c(nn1)CCN(C(=O)Cc1ccc3c(c1)CCO3)C2`, the cytotoxicity at 10 µM was found to be 5.52%. With `Cc1nc(O)cc(C2(C)CCCNC2)n1` (stereo not drawn) the figure was 2.98%; with `CCC[C@@H](NC(N)=O)C(=O)N1CCc2c(Cl)cccc2C1`, 5.79%; with `Cc1ncc(CNC(=O)c2oc3ccccc3c2CN(C)C)s1`, 13.5%. With `CC(C)[C@@H]1CN(C(=O)CCc2ccc(F)cc2)C[C@H]1C(=O)O` the figure was -3.97%; with `CC(C)C(NC(=O)c1ccc(Cl)cc1Cl)C(=O)Nc1cnn(C)c1` (stereo not drawn), -2.65%. Consider `Cc1cnn(C2CCCN(C(=O)c3ccn(C)c(=O)c3)C2)c1` (stereo not drawn), for which the cytotoxicity at 10 µM worked out at 4.55%. With `N#Cc1ccc(CN2CCCC2Cn2cccn2)cc1` (stereo not drawn) the figure was -2.96%; with `O=C(c1cc2cc(F)ccc2[nH]1)N1CCC(Nc2ccc(F)cc2)CC1`, -7.36%; with `CCc1ncncc1C(=O)N1CCN(Cc2ccsc2)CC1`, 0.956%. The value for `Cc1ccc(-c2ccccc2CC2(C(=O)NC(C)C)CCCNC2)cc1` (stereo not drawn) was 2.73%.

As for `c1ccc(CN2CCOC3(CCN(c4ncccn4)CC3)C2)nc1`, the cytotoxicity at 10 µM is -2.42%. With `CS(=O)(=O)N1CCC2(CC1)CN(CC1CC1)CC21CCNC1=O` (stereo not drawn) the figure was 1.26%; with `CCC[C@H]1CN(S(=O)(=O)c2ccc(CC)s2)C[C@@H]1N`, 4.69%. As to `CCOc1cc(F)ccc1NC(=O)N(C)Cc1cnn(C)c1`, the cytotoxicity at 10 µM was -17%.

`Cc1ccccc1-n1ncc2c(=O)n(CCN3CCCC3)cnc21`: the cytotoxicity at 10 µM is -11.3%. The value for `CC(C)n1cnnc1CNC(=O)CCCOc1ccccc1F` was -4.56%; that for `Cc1nc(C)n(C2CCCN(C(=O)c3c(C)nn4cccnc34)C2)n1` (stereo not drawn) was -29.2%; that for `CN(CCc1ccncc1)C(=O)C1CSCN1C(=O)C(C)(C)C` (stereo not drawn) was -8.2%. Turning to `CCCS(=O)(=O)N1CCN(c2ccc3nnc(CC)n3n2)CC1`, the cytotoxicity at 10 µM was found to be 8.75%. With `Cc1ccc(N(C)[C@@H]2CC[C@@H]3CN(C(=O)CC4CCOCC4)C[C@@H]32)nn1` the figure was -1.79%; with `CSc1ccc(C(CNC(=O)C2CC2)N2CCc3sccc3C2)cc1` (stereo not drawn), -5.31%; with `CCC(C)N(Cc1ccncc1)C(=O)CCSC` (stereo not drawn), -0.146%.

As to `CC(=O)Nc1nc(CN2CCCC2Cn2cccn2)cs1` (stereo not drawn), the cytotoxicity at 10 µM was -14.4%. Regarding `c1ccc2nc(N3CCCC3)c(NCc3nnc4n3CCC4)nc2c1`, the cytotoxicity at 10 µM came out at 6.9%. With `O=C(c1ncccn1)N1CCC[C@]2(C[C@@H](OCC3CC3)CO2)C1` the figure was -89.7%; with `COc1cccc(CCC2CCCN(C(=O)c3ccccn3)C2)c1` (stereo not drawn), -0.237%; with `CCC(C)(C)NC(=O)c1ccc(-c2ccco2)[nH]c1=O`, -15.6%.

Turning to `Cn1cccc1C(=O)N1CCC2(CC1)CN(c1cncnc1)C(=O)CO2`, the cytotoxicity at 10 µM stood at 4.35%. With `CCOC(=O)C(CO)NC(=O)CCc1cccc(OC2CCCC2)c1` (stereo not drawn) the figure was -7.08%; with `COc1ncccc1CN1CCN(c2noc(C(C)C)n2)CC1`, 10.5%. The value for `COc1ccccc1C1CNCCN1C(C)=O` (stereo not drawn) was 3.6%; that for `Cc1c[nH]c(CN2CCCCC2CCn2cccn2)c(C)c1=O` (stereo not drawn) was 3.69%. With `Cc1nc(CN(C)C2CCN(CCc3ccccn3)C2)no1` (stereo not drawn) the figure was -3.85%; with `O=C(C1CC(c2cccc(F)c2)=NO1)N1CCc2ccccc21` (stereo not drawn), 2.46%; with `COC(=O)c1cccc(C(=O)N2CCN(c3cc(C)ccc3C)CC2)n1`, 7.8%. For `COC(=O)C1Cc2nc[nH]c2CN1Cc1ccc(Sc2ncccn2)o1` (stereo not drawn), the cytotoxicity at 10 µM is -3.94%. With `Cc1ncsc1C(=O)NC1CCN(CCC(N)=O)CC1` the figure was -10.2%; with `Cc1nc(C2CCCN2C(=O)Cc2cccc(F)c2)nc(O)c1C` (stereo not drawn), -26.9%; with `CCOCCCC(=O)Nc1ccc(OCc2noc(C3CC3)n2)cc1`, 44.4%.

As to `O=C(c1ccco1)N1CCO[C@@H]2CNC[C@@H]21`, the cytotoxicity at 10 µM is -108%. With `CN(C)S(=O)(=O)N1CCOC(c2cccc(-c3cncnc3)n2)C1` (stereo not drawn) the figure was 3.71%; with `Cc1cccnc1NC(=O)NC(CCO)C(C)(C)C` (stereo not drawn), 2.3%; with `O=c1cc(CN2CC[C@@]3(O)CCCC[C@H]3C2)c2cccc3c2n1CCC3`, -0.948%. With `c1ccc(C2CN(C3CC3)CC3(CCN(Cc4ncc[nH]4)CC3)C2)cc1` (stereo not drawn) the figure was 7.31%; with `NC(=O)NC(=O)C(c1ccccc1)N1CCN(Cc2ccc(Cl)s2)CC1` (stereo not drawn), -6.7%. The value for `CC(c1cn2ncsc2n1)n1cc2[nH]cccc-2c1=O` (stereo not drawn) was -3.74%; that for `Cc1ccc(CN2C[C@@H](OCc3ccccn3)[C@H]3COC[C@H]32)o1` was -114%. For `NCC(CO)Cc1cccc(OC(F)(F)F)c1` (stereo not drawn), the cytotoxicity at 10 µM worked out at 3.2%. On to `O=C(NCCc1ccccn1)C1(n2cnnn2)CCCCC1`, for which the cytotoxicity at 10 µM was 0.801%. In the case of `COCc1nnn2c1CN(C(=O)c1c[nH]cn1)CCC2`, the cytotoxicity at 10 µM was 2.02%. As for `Cc1cccc(N2CCC3(CCCC(=O)N3)CC2)n1`, the cytotoxicity at 10 µM is -3.8%. The value for `CCn1ccnc1CN1CCCN(C(=O)COC2CCCC2)CC1` was -6.58%; that for `O=S(=O)(Cc1ccc(F)cc1)NCc1ccco1` was 14.1%; that for `CCOc1ccc(CCCC(=O)N2CC[C@H](NC(C)=O)C2)cc1C` was -16%. With `Cc1cc(CN2CCN(Cc3cc(C#N)ccc3F)CC2)no1` the figure was 5.78%. The value for `Cc1cc(N2CCC(c3nccn3Cc3cscn3)CC2)ccn1` was -4.72%; that for `COc1ccc(C2(CNC(C)c3nnc(C)o3)CCCCC2)cc1` (stereo not drawn) was 4.21%. Turning to `CC(=O)c1cccc(NC(=O)N2CCCCC2CN2CCCC2=O)c1` (stereo not drawn), the cytotoxicity at 10 µM worked out at 0.582%. With `COc1cc(N2CCn3cc(CNc4ccccn4)nc3C2)ncn1` the figure was 13.1%; with `CCc1ocnc1C(=O)N1CCN(c2nncc3ccccc23)CC1`, 6.61%; with `O=S(=O)(N1CCN(CC2CC2)CC1)N1CCCC1c1ccco1` (stereo not drawn), 1.24%. For `O=C1CN(C(=O)C2CCCCC2)CC(O)CN1Cc1ccc(Cl)cc1` (stereo not drawn), the cytotoxicity at 10 µM stood at 6.02%. With `CNc1cc(N2CCC(O)(CNC(=O)c3ccc(C)nc3)C2)ncn1` (stereo not drawn) the figure was -25.3%; with `CCc1noc(CN2CCCN(C(C)=O)CC2)n1`, -1.25%. With `CSCC(=O)N1C[C@@H](C)[C@](O)(C(C)C)C1` the figure was 9.24%; with `Cc1ccc(-c2cnnc(N3CCCC3c3nonc3C)n2)o1` (stereo not drawn), 5.46%. The value for `CCc1ncc2c(n1)CN(C(C(N)=O)c1ccccc1)CC2` (stereo not drawn) was -2.35%; that for `Cc1ccccc1C1(CN)CCOCC1` was 7.93%; that for `Cc1ccc(OCC2CCCN(C(=O)CN3CCOCC3)C2)cc1` (stereo not drawn) was -25.6%. Regarding `COC(=O)Nc1cccc(C(=O)N(C)Cc2cccc(O)c2)c1`, the cytotoxicity at 10 µM is -5.88%. With `O=C(CC1CC1)N[C@@H]1CN(Cc2nccs2)C[C@@H]2CCCO[C@@H]21`, the cytotoxicity at 10 µM is 8.85%. With `Cn1cccc1C(=O)N1Cc2c(CN3CCCCC3)nn(C)c2C1` the figure was 1.25%; with `Cc1cccc(-c2c[nH]c(C3CCCN3C(=O)C3CCOCC3)n2)c1` (stereo not drawn), 1.92%; with `CCc1nnc(SCc2cc(=O)n3c4c(sc3n2)CCCC4)[nH]1`, -3.91%. Take `Cc1cccc(OCCC(=O)N2CCCN(C(N)=O)CC2)c1C`: the cytotoxicity at 10 µM is -6.8%. For `CC(C)c1nn(C)c(N(C)C)c1CNC(C)c1ccc2c(c1)OCO2` (stereo not drawn), the cytotoxicity at 10 µM was -4.49%. Regarding `CC(C)c1ncc(-c2cc(C3CCC3)nc(N)c2C#N)cn1`, the cytotoxicity at 10 µM was -16.1%. With `O=C([C@H]1CCCO1)N1CCc2ncnc(C3CC3)c2CC1` the figure was 4.79%. For the compound `CC(C(=O)N(Cc1ccccc1)CC(F)(F)F)S(C)(=O)=O` (stereo not drawn), the cytotoxicity at 10 µM is 11%. The value for `O=C(c1cccc(S(=O)(=O)NCCc2cscn2)c1)N1CCOCC1` was 5.67%. The value for `CCN1CCCC1Cn1ccc2c(OC)c(OC)ccc2c1=O` (stereo not drawn) was -2.78%.
